In ChEMBL document CHEMBL1129681, “Synthesis, absolute configuration, and biological profile of the enantiomers of trans-[2-(2,6-dimethoxyphenoxy)ethyl] [(3-p-tolyl-2,3-dihydro-1,4-benzodioxin-2-yl)methyl]amine (mephendioxan), a potent competitive alpha 1A-adrenoreceptor antagonist” (J Med Chem, 1996):

Columns and labels:
[1] = target: T1, Alpha-1A adrenergic receptor (Rattus norvegicus, UniProt P43140); assay: Binding affinity towards Alpha-1A adrenergic receptor in rat hippocampal membranes using [3H]prazosin as radioligand; assay type: cell membranes, Hippocampus
T1 sequence (P43140 whole entry): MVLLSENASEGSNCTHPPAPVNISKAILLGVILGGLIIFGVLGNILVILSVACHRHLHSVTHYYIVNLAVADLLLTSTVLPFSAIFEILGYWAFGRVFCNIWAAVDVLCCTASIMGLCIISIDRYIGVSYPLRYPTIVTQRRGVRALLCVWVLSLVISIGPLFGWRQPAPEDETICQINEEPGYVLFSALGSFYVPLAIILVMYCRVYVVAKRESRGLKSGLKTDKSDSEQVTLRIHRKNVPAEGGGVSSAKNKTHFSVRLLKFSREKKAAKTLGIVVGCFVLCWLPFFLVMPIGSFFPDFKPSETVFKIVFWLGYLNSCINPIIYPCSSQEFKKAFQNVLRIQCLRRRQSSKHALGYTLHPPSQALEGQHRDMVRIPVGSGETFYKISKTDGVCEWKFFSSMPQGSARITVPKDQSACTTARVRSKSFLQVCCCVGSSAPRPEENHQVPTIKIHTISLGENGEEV
Outline: (§1)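 Native α1A site from rat hippocampus membranes pretreated with CEC, labelled with [3H]prazosin in competition binding. Mean ± SE of at least three separate experiments, each run in triplicate.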

[2] = target: T2, Adrenergic receptor alpha-1 (Rattus norvegicus, UniProt P15823+P23944+P43140); assay: pA2 values was evaluated against Alpha-1 adrenergic receptor in the isolated Rat Vas Deferens; assay type: functional, tissue-based
T2 sequence (P15823 whole entry): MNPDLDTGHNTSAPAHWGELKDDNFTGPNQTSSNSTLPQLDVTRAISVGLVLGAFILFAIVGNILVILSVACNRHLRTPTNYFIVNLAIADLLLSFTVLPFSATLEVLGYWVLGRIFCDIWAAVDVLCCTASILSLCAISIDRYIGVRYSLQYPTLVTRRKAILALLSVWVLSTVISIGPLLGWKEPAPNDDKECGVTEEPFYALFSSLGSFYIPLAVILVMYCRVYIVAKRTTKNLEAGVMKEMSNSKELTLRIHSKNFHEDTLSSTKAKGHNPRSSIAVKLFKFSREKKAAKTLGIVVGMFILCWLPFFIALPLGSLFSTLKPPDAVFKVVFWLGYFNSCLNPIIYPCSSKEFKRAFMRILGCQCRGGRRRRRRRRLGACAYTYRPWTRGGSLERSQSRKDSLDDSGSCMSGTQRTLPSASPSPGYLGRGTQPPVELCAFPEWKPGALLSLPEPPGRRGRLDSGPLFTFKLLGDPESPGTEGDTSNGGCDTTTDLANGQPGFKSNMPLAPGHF
T2 sequence (P23944 whole entry): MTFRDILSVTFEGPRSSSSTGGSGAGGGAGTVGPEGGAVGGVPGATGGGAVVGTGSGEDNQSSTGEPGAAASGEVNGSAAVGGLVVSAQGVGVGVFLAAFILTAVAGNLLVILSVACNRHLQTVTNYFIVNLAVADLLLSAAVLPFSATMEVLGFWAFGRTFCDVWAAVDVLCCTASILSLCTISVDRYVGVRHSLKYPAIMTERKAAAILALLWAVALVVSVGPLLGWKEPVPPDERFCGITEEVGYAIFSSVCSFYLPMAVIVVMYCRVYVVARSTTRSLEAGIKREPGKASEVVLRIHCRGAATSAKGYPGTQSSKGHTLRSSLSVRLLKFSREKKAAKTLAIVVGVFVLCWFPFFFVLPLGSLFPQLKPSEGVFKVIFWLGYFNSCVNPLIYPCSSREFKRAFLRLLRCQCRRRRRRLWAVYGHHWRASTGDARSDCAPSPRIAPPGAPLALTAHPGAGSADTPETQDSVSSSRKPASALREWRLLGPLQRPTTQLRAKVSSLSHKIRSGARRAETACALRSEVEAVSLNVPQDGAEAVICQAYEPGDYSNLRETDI
T2 sequence (P43140 whole entry): T1 sequence (P43140 whole entry)
Outline: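 Functional antagonism was measured in isolated tissue. Dose ratios were taken at agonist EC50 values at three antagonist concentrations, each concentration tested five times. pA2 was derived from Schild plots constrained to slope -1 and is reported as mean ± SE of n experiments.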

[3] = target: T3, D(2) dopamine receptor (Rattus norvegicus, UniProt P61169); assay: Binding affinity towards Dopamine receptor D2 in rat striatum using [3H]spiperone as radioligand; assay type: tissue-based
Outline: (§2)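 Rat brain membranes (native receptors): cerebral cortex for α1 with [3H]prazosin (79.2 Ci/mmol) and α2 with [3H]rauwolscine (80.5 Ci/mmol); hippocampus for 5-HT1A with [3H]8-OH-DPAT (162.9 Ci/mmol); striatum for D2 with [3H]spiperone (17.7 Ci/mmol). Radioligand competition by test drug; mean ± SE of at least three separate experiments in triplicate.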

[4] = target: T4, Alpha-1D adrenergic receptor (Rattus norvegicus, UniProt P23944); assay: Binding affinity towards Alpha-1D adrenergic receptor in rat brain using [3H]prazosin as radioligand; assay type: tissue-based
T4 sequence (P23944 whole entry): T2 sequence (P23944 whole entry)

[5] = target: T2, Adrenergic receptor alpha-1; assay: Binding affinity towards Alpha-1 adrenergic receptor in rat cerebral cortex using [3H]prazosin as radioligand; assay type: tissue-based; outline: as §2
[6] = target: T5, Adrenergic receptor alpha-2 (Rattus norvegicus, UniProt P22086+P19328+P22909); assay: (§3) Binding affinity towards Alpha-2 adrenergic receptor in rat cerebral cortex using [3H]rauwolscine as radioligand; assay type: tissue-based; outline: as §2
T5 sequence (P22086 whole entry): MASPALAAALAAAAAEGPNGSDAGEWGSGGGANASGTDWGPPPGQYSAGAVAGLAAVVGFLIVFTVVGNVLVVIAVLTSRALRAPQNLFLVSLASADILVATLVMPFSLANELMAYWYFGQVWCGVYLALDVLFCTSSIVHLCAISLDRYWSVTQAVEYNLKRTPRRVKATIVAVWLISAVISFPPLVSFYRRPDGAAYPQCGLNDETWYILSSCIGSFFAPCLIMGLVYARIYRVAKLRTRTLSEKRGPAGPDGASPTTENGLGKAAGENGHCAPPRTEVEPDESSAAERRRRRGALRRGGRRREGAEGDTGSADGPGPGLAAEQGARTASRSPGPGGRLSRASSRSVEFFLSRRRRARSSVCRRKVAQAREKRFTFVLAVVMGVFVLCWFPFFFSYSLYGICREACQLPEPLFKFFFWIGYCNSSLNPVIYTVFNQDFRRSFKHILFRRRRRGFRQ
T5 sequence (P19328 whole entry): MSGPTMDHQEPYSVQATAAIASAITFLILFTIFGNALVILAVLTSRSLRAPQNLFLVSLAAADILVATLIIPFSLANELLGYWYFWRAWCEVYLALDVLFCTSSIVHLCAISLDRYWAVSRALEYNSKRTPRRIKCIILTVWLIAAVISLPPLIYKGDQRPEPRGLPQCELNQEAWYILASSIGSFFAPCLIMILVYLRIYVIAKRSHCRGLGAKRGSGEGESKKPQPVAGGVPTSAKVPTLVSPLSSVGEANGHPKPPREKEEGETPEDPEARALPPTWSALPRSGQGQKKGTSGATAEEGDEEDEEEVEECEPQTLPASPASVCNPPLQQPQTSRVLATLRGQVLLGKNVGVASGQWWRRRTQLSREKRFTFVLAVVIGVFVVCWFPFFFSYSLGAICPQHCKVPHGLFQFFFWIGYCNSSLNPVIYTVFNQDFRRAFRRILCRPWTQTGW
T5 sequence (P22909 whole entry): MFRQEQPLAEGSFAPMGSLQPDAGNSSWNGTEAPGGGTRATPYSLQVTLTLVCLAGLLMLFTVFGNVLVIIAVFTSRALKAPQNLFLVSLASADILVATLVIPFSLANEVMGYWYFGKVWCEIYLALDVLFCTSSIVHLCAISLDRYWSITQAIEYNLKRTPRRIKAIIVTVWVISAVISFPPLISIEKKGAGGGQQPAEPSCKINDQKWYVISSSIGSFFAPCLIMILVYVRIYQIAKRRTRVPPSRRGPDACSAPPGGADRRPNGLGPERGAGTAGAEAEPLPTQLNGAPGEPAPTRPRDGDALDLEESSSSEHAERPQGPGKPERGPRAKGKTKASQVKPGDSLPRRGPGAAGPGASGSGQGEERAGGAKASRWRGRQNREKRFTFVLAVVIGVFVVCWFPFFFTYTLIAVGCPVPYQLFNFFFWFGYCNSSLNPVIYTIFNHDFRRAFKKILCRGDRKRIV

[7] = target: T6, Adrenergic receptor alpha-2 (Rattus norvegicus) (UniProt P22086+P19328+P22909); conditions: Vas deferens
[8] = target: T7, 5-hydroxytryptamine receptor 1A (Rattus norvegicus, UniProt P19327); assay: Binding affinity towards 5-hydroxytryptamine 1A receptor in rat hypocampus membrane using [3H]8-OH-DPAT as radioligand; assay type: cell membranes; outline: as §2
T7 sequence (P19327 whole entry): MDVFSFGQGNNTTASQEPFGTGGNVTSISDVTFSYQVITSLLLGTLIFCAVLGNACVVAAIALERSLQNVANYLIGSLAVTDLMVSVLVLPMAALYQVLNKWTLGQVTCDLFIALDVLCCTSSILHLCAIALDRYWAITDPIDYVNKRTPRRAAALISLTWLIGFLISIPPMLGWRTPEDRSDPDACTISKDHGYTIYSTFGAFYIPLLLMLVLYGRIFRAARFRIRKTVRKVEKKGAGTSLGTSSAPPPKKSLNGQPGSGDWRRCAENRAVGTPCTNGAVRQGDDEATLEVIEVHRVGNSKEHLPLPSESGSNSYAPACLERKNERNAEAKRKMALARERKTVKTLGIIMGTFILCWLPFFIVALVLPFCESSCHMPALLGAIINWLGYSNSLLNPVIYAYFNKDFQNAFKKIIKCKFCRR

[9] = target: T8, Alpha-1A adrenergic receptor (Bos taurus, UniProt P18130); assay: Binding affinity towards Alpha-1A adrenergic receptor in bovine brain using [3H]prazosin as radioligand
T8 sequence (P18130 whole entry): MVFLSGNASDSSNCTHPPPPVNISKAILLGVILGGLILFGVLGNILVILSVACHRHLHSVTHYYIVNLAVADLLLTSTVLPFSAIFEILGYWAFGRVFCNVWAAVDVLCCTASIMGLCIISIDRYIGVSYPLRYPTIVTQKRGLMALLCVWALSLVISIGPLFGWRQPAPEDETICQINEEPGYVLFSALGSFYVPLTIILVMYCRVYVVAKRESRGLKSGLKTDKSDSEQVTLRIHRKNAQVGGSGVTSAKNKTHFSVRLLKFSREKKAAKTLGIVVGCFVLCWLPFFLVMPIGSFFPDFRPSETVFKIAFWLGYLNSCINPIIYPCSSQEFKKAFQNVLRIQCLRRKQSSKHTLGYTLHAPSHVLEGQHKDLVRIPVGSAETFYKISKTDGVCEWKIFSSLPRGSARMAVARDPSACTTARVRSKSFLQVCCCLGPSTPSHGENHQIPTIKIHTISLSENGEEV
Outline: (§4)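 Membranes (35-70 µg protein) from COS-7 cells transiently expressing bovine α1a, hamster α1b or rat α1d adrenoceptor. Incubated with 0.3-0.6 nM [3H]prazosin ± displacer in 50 mM Tris-HCl pH 7.4, 10 µM pargyline, 0.1% ascorbic acid, 30 min at 25 °C. Stopped with ice-cold buffer, then rapid filtration. Mean ± SE of ≥3 experiments in triplicate.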

[10] = target: T6, Adrenergic receptor alpha-2 (Rattus norvegicus); conditions: Vas deferens; remark: listed apart in the source
[11] = target: T1, Alpha-1A adrenergic receptor; assay: Binding affinity towards Alpha-1A adrenergic receptor in rat hippocampus (+ 10 uM) […] membrane using [3H]prazosin as radioligand; assay type: tissue-based; outline: as §1
[12] = target: T9, Alpha-1B adrenergic receptor (Rattus norvegicus, UniProt P15823); assay: Binding affinity towards Alpha-1B adrenergic receptor in rat liver using [3H]prazosin as radioligand
T9 sequence (P15823 whole entry): T2 sequence (P15823 whole entry)

[13] = target: T3, D(2) dopamine receptor; assay: In vitro inhibitory activity against [3H]spiperone binding to Dopamine receptor D2
[14] = target: T6, Adrenergic receptor alpha-2 (Rattus norvegicus); assay: as §3; assay type: tissue-based; outline: as §2
[15] = target: T8, Alpha-1A adrenergic receptor; assay: Binding affinity towards Alpha-1A adrenergic receptor in bovine brain using [3H]-prazosin as radioligand; outline: as §4

T3 sequence (P61169 whole entry): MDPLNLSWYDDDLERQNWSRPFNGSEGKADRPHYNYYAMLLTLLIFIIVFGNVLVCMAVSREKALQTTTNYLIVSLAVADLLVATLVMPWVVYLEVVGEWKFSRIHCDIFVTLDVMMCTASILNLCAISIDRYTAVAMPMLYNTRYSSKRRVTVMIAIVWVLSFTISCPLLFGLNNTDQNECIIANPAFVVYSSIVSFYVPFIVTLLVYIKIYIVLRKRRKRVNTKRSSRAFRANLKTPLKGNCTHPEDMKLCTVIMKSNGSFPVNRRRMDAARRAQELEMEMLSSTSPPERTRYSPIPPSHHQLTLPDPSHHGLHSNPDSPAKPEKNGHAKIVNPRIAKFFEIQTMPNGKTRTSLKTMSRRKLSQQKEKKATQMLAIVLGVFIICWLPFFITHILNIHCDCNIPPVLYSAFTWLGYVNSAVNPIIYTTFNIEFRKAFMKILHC

| Structure (SMILES) | Ki [1] | pA2 [2] | Ki [3] | Ki [4] | Ki [5] | Ki [6] | -Log KB [7] | Ki [8] | Ki [9] | -Log KB [10] | Ki [11] | Ki [12] | Ki [13] | Affinity [14] | Ki [15] |
| --- | --- | --- | --- | --- | --- | --- | --- | --- | --- | --- | --- | --- | --- | --- | --- |
| COc1cccc(OC)c1OCCNCC1COc2ccccc2O1 (stereo not given) | 1.29 nM | 9.13 | 123 nM | 6.26 nM | 8.72 nM | 14.72 nM | 6.29 | 7.26 nM | 0.62 nM |  |  |  |  |  |  |
| COC(=O)C1=C(C)NC(C)=C(C(=O)OCCCN2CCC(c3ccccc3)(c3ccccc3)CC2)[C@H]1c1cccc([N+](=O)[O-])c1 [NIGULDIPINE] |  |  |  |  |  | 1611 nM |  |  |  |  |  |  |  |  |  |
| COc1cccc(OC)c1OCCNCC1Oc2ccccc2OC1c1ccc(C)cc1 (racemic) |  | 8.67 |  | 11.8 nM | 17.03 nM |  |  | 606 nM |  | < 5 | 5.32 nM | 103 nM | 82.3 nM | 3.5 µM | 0.91 nM |
| COc1cccc(OC)c1OCCNC[C@@H]1Oc2ccccc2O[C@H]1c1ccc(C)cc1 | 1.76 nM | 8.92 | 86.5 nM | 6.57 nM | 9.97 nM | 4293 nM |  | 889 nM | 0.35 nM | < 5 |  | 62.6 nM |  |  |  |
| COc1cccc(OC)c1OCCNC[C@H]1Oc2ccccc2O[C@@H]1c1ccc(C)cc1 | 40.3 nM | 7.59 | 827 nM | 191 nM | 121.2 nM | 2142 nM |  | 1260 nM | 8.34 nM | < 5 |  | 774 nM |  |  |  |
